Data reported in ChEMBL document CHEMBL1146602, “4-Hydroxymethyl-3-aminoacridine derivatives as a new family of anticancer agents” (J Med Chem, 2003).
pIC50: −log10 of the molar value.

How the values were obtained:
L1210 = test: In vitro cytotoxic against L1210 (murine leukemia) cell line.; type: functional, cell-based; settings: Mus musculus
Outline: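 L1210 mouse leukaemia cells in DMEM with 10% FCS, seeded at 10⁵ cells/mL and grown 24 h (about 3×10^5 cells/mL). Compounds added in DMSO at increasing concentrations, in duplicate, against DMSO controls. Cells counted with a Coulter counter after a further 24 h at 37 °C, 5% CO2. IC50 (50% reduction in cell number versus controls) taken from regression curves.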

[1] = Partition coefficient (logP); type: physicochemical; settings: octanol/water
HT-29 = test: In vitro cytotoxicity against HT-29 (human colon cancer) cell line.; type: functional, cell-based
Outline: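 HT29 colon adenocarcinoma cells in DMEM with 10% FCS, seeded at 5×10^4 cells/well and grown 2 days, then exposed 24 h to compounds in DMSO (DMSO controls). Cells washed with PBS and regrown 3 days drug-free. Survival read by MTT (30 min, 100 µg/well), formazan dissolved in DMSO, A540, as % of controls. IC50 taken from regression curves.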

A549 = test: In vitro cytotoxicity against A549 (human lung carcinoma) cell line.; type: functional, cell-based
Outline: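 Clonogenic test on A549 lung adenocarcinoma cells in F12-K with 10% FCS, plated at 200 cells/well. After 24 h, exposed 24 h to compounds at various concentrations, washed with PBS, then grown 14 days drug-free. Giemsa-stained colonies counted; survival as % of untreated controls.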

SMILES	logP [1]	pIC50 (L1210)	pIC50 (HT-29)	pIC50 (A549)
CNc1ccc2cc3ccc(N(C)S(C)(=O)=O)cc3nc2c1CO	1.56	6.70	5.92	6.52
CCOC(=O)Nc1ccc2cc3ccc4c(c3nc2c1)COC(=O)N4	2	5.57	4.96	5.66
CCOC(=O)Nc1ccc2cc3ccc4c(c3nc2c1)COCN4	2.07	7.10	5.89	< 7.30
Nc1ccc2cc3ccccc3nc2c1CO	1.77	7.70	7.60	8.30
CS(=O)(=O)Nc1ccc2cc3ccc4c(c3nc2c1)COCN4	0.7	5.21	4.92	5.22
CN(C)c1ccc2cc3ccccc3nc2c1CO	2.2	5.22	4.85	4.89
c1cc2cc3ccc4c(c3nc2c2c1NCOC2)COCN4	2.17	6.46	5.82	7.70
CN(c1ccc2cc3ccc4c(c3nc2c1)COCN4)S(C)(=O)=O	1.54	6.22	5.64	5.89
O=C1Nc2ccc3cc4ccccc4nc3c2CO1	1.64	5.55	4.77	5.15
CCOC(=O)Nc1ccc2cc3ccc(N)c(CO)c3nc2c1	1.55	8.00	7.40	8.00
CNc1ccc2cc3ccc(NS(C)(=O)=O)cc3nc2c1CO	0.55	5.55	4.54	5.36
CNc1ccc2cc3ccccc3nc2c1CO	2.1	5.96	5.60	5.85

The next lines start with results.

logP [1]	SMILES	pIC50 (L1210)	pIC50 (HT-29)	pIC50 (A549)
3.12	CCOC(=O)Nc1ccc2cc3ccc4c(c3nc2c1)COCN4C(=O)OCC	4.08	< 4.00	4.72
1.75	CCOC(=O)N1COCc2c1ccc1cc3ccc(NC)c(CO)c3nc21	5.82	5.38	6.46
1.97	CCOC(=O)Nc1ccc2cc3ccc(NC)c(CO)c3nc2c1	7.05	6.46	7.52
1.7	CN1COCc2c1ccc1cc3ccc4c(c3nc21)COC(=O)N4	6.00	5.05	6.35
1.65	CNc1ccc2cc3ccc4c(c3nc2c1CO)COCN4	6.30	5.70	7.00
2.5	CCOC(=O)N1COCc2c1ccc1cc3ccc4c(c3nc21)COCN4C(=O)OCC	< 3.70	6.00	5.46
1.64	CN1COCc2c1ccc1cc3ccc(N)c(CO)c3nc21	6.19	6.52	7.30
1.2	CNc1ccc2cc3ccc4c(c3nc2c1CO)COCN4S(C)(=O)=O	5.80	5.43	7.00
